# According to ChEMBL document CHEMBL4513216, “Probing the Open Global Health Chemical Diversity Library for Multistage-Active Starting Points for Next-Generation Antimalarials” (ACS Infect Dis, 2020):
# Experiment: Toxicity liver stage against HepG2, at 10uM
# Assay type: cell-based
# Set-up: test concentration 10 uM, cell line HepG2-A16-CD81EGFP
# Settings: human, HepG2-A16-CD81EGFP cells; read-out: INHIBITION
# Method in brief: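 Uninfected HepG2-A16-CD81EGFP cells, 3 × 10^3 per well, 1536-well, plated on prespotted compound at 10 μM final, parasite-free screening media added to match infected plates; puromycin 10 μM positive, DMSO 0.5% negative; run in parallel with 48 h PbLuc assay at 37 °C, 5% CO2; viability by CellTiter-Glo luminescence, normalized to controls.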
row,Compound,cytotoxicity at 10 µM [%]
1,Oc1ccccc1CN1C[C@H](O)C[C@H]1c1nc(Cc2ccccc2)no1,-4.82
2,CN1CCC(N(C)C(=O)Nc2ccc(Cl)cc2)CC1,-0.211
3,Cc1occc(=O)c1OCC(=O)N1CCN(c2cccc(Cl)c2)CC1,-1.18
4,CC(C)n1cnc2ccc(NC(=O)CCCn3cccn3)cc2c1=O,-10.6
5,Cn1nc(-c2ccccc2NC(=O)c2cncc(Br)c2)ccc1=O,0.461
6,O=C(CC1CC1)NC1CCc2c(ccc(=O)n2CC2CC2)C1 (stereo unspecified),6.34
7,CN(Cc1ccncc1)C1CC2(CCN(C(=O)c3ccnnc3)CC2)C1,-5.45
8,CC1=N[C@@]2(CC[C@@H]3CN(C(=O)NCC(C)C)C[C@@H]32)C(=O)N1C,5.01
9,O=C1NC(c2ccccc2)=N[C@@]12CC[C@@H]1CN(Cc3ccoc3)C[C@@H]12,5.22
10,COCC1CN(Cc2cc(C)on2)Cc2cn(CC3CC3)nc21 (stereo unspecified),8.91
11,O=C(c1cccs1)N1CC(C(=O)N2CCCC2)C2(CCOCC2)C1 (stereo unspecified),-2.64
12,O=C(Nc1ccccc1)C1CN(Cc2nccs2)CC12CCOCC2 (stereo unspecified),1.61
13,Cc1[nH]/c(=N/C(=O)Cn2nc(N3CCOCC3)ccc2=O)sc1C,1.81
14,Cc1ccc(Cn2c(=O)[nH]c3cccnc3c2=O)cc1,1.61
15,O=c1[nH]c(N2CCCCC2)nc2nccc(-c3ccc4c(c3)OCO4)c12,9.54
16,c1ccc(C[C@H]2[C@H](N3CCOCC3)CCN2Cc2cccnc2)cc1,-4.34
17,Cc1ccc(NC(=O)c2n[nH]c(-n3cnnc3)n2)cc1,6.33
18,CN(CC1(O)CCN(c2ccnc3ccncc23)CC1)C(=O)CCN,-6.86
19,COc1ccc(-c2cc3nc([C@H](C)NC(=O)C4CC4)nn3cn2)cc1,-27
20,COc1ccc(CNc2ncc(-c3cc(C)no3)c(C(C)C)n2)cc1,2.73
21,O=C(NC1CCCc2nc(N3CCOCC3)ncc21)C1CCCC1 (stereo unspecified),-2.3

row,Compound,cytotoxicity at 10 µM [%]
1,CC(NCCCN1CCCC1=O)c1cc(Br)ccc1F (stereo unspecified),1.63
2,CCN(CC1CCOC1)S(=O)(=O)Cc1cc(Cl)ccc1OC (stereo unspecified),3.1
3,O=C1CCC(=O)N1CCn1nnc(-c2cccc(Cl)c2)n1,-5.05
4,CCC(=O)NCC(=O)NC(C)c1ccc(OCCC(C)C)cc1 (stereo unspecified),7.89
5,CC(C)Nc1ncccc1C(=O)NC1CC(=O)N(CC(F)(F)F)C1 (stereo unspecified),-1.54
6,N#Cc1ccc(CN2CCN(c3cncc(Cl)n3)CC2=O)cc1,7.55
7,COC(=O)c1oc(CNC(C)(C)c2ccc3c(c2)OCCO3)cc1C,5.36
8,Cc1nc(-c2ccco2)ccc1C(=O)NCC(=O)N1CCCCC1,-7.76
9,CN1CCC(C(=O)N2CCN(Cc3cccc(Cl)c3)CC2)CC1=O (stereo unspecified),5.44
10,CN(C)CCOc1ccc(CNC(=O)c2cccc(Cl)c2Cl)cc1,15.5
11,N#Cc1cc(NC(=O)c2ccccn2)ccc1N1CCC(O)CC1,0.73
12,Cc1nc(CN2CCC(CNC(=O)C3CCOC3)CC2)oc1C (stereo unspecified),0.0966
13,CCCc1cc(NC2CCc3nc(C(C)C)nn3C2)n2ncnc2n1 (stereo unspecified),-1.41
14,O=C(C(CNCc1ccccn1)c1ccccc1)N1CCOCC1 (stereo unspecified),0.983
15,NC(=O)NC(=O)CCN1CCCC1c1nc(C2CCCCC2)co1 (stereo unspecified),5.33
16,CCOc1cccc(C(=O)NCCC(=O)NCc2ccncc2)c1,0.961
17,Cc1noc(C(C)N2CCN(c3ccc(C#N)cn3)CC2)n1 (stereo unspecified),-0.871
18,Cc1nc(C)n(CC2CCCCN2CC(=O)NCc2ccccn2)n1 (stereo unspecified),2.07
19,O=C(CCc1ccsc1)N1CCCC(N2CCNC2=O)C1 (stereo unspecified),-5.7
20,c1ccc(-c2cnc(CN(Cc3cccnc3)CC3CCCO3)o2)cc1 (stereo unspecified),17.5
21,Cc1nnc(NCCC(=O)N(C)Cc2ccccc2)c(C#N)c1C,-1.04

row,Compound,cytotoxicity at 10 µM [%]
1,Cc1n[nH]c(C2CN(C(=O)c3ccc(=O)n(C)c3)CCO2)n1 (stereo unspecified),3.75
2,CCC(=O)N1CCN(C(=O)Nc2ccccc2-c2cccs2)CC1,-3.21
3,CNS(=O)(=O)CC(=O)N(Cc1c(F)cccc1F)C1CCCC1,-1.98
4,Cc1oc(-c2ccccc2)nc1CC(=O)NC1=NCCS1,0.898
5,NC(=O)CCNCc1c(Cl)cccc1N1CCCC1,8.15
6,N#Cc1ccc(NC2CCN(Cc3ccccn3)CC2)c(F)c1,0.109
7,CC(NC(=O)NCc1ccccn1)c1cccs1 (stereo unspecified),-14.4
8,O=C(CN1CCCNC1=O)N1CCCC(c2nccs2)C1 (stereo unspecified),-12.5
9,COc1ccc(CC(=O)N2CCCN(c3ccc(C#N)cc3)CC2)cc1,-1.95
10,O=C(CCc1nc(Cl)n[nH]1)N1C[C@@H](CN2CCCCC2)[C@@H](CO)C1,-0.104
11,CN(C)C[C@H]1C[C@@H](CO)CN(C(=O)CCc2nc(Cl)n[nH]2)C1,-3.73
12,Cc1cncc(C(=O)N2CCN(c3cnn(C)c(=O)c3)CC2)c1,-20.4
13,O=S1(=O)C[C@@H]2[C@H](C1)N(Cc1ncc[nH]1)CCN2Cc1cccnc1,0.875
14,CCNc1ccnc(NCC2CNCCO2)n1 (stereo unspecified),3.71
15,Fc1ccc(OC2CCN(CCn3cncn3)CC2)cc1,-5.92
16,Cc1cncc(C(=O)N2CCCC(O)(CN(C)C)CC2)c1 (stereo unspecified),6.22
17,CCOCCn1nc(C)cc1C(=O)N1CC[C@](C)(O)C(C)(C)C1,0.429
18,CN1C[C@@H](n2cnc(-c3ccccc3)c2-c2c[nH]cn2)C[C@H]1C(=O)O,0.791
19,CCOc1ccc(C(=O)CCC(=O)NCc2cncn2CC)cc1C,0.902
20,CN(C)CCn1ccnc1C1CCN(C(=O)CCc2ccncc2)CC1,-9.67
21,Cc1nccn1CCC1CCCCN1C(=O)c1ccc2[nH]nnc2c1 (stereo unspecified),19.9

row,Compound,cytotoxicity at 10 µM [%]
1,CCn1cc(NC(=O)NCC(c2cccc(OC)c2)N(C)C)cn1 (stereo unspecified),-7.25
2,O=C(Cc1ccc2c(c1)OCCO2)N1CCN(c2cnccn2)CC1,-11.8
3,COc1ccc(C2CCCN2Cc2nc3c(cnn3C)c(=O)[nH]2)cc1 (stereo unspecified),-9.77
4,CS(=O)(=O)NCCCN1CCCC1c1ccsc1 (stereo unspecified),2.85
5,CCc1nnc(CN2CCOC(Cn3cccn3)C2)o1 (stereo unspecified),-8.15
6,O=C1C(NS(=O)(=O)c2cccc(F)c2)CCN1Cc1ccccc1 (stereo unspecified),-1.67
7,CCc1noc(C(C)N2CCN(C)CC2)n1 (stereo unspecified),-3.21
8,Cc1cnn(C2CCCN(C(=O)Cc3ccc(C#N)cc3)C2)c1 (stereo unspecified),-8.45
9,Cn1ncc(NCc2cccc(F)c2)c(Cl)c1=O,-7.72
10,COCCc1noc(CN2CCCC2Cn2cc(C)cn2)n1 (stereo unspecified),-3.32
11,CN(C)C(=O)N1CCOCC2(CCN(c3ncccn3)C2)C1 (stereo unspecified),-9.17
12,Cc1nc(CN2CCC3(CCCN(Cc4ccoc4)C3)C2=O)cs1 (stereo unspecified),-0.142
13,CCN1CCN(C)C(=O)C12CCN(C(=O)Cc1ccccn1)CC2,0.597
14,O=c1ccc2c(n1Cc1cccnc1)CCN(CC1CCOC1)CC2 (stereo unspecified),8.13
15,CC[C@@H]1N(Cc2ccc(OC)cc2)CCC[C@]12CCC(=O)N2CCOC,14
16,CC1N(c2cnn(C)c2)C(=O)COC12CCN(CC1CC1)CC2 (stereo unspecified),3.68
17,CN(C)C(=O)[C@H]1C[C@H]2CN(c3ncccn3)C[C@@H]1O2,6.1
18,Cc1noc(C)c1CN1C(=O)[C@@H]2CC[C@H]1CN(Cc1cccnc1N)C2,19.7
